# Active and inactive are the calls of the source.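 Rule for the calls: active = fitted curve reaches a 35% growth drop -35 below twice the top tested dose; inactive = activity in the wrong direction, or the rest.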
# System: not listed separately
# Experiment: iron-limited growth inhibition, mexAB-oprM mutant – whole organism, PAK mexAB-OprM mutant, OD600, EDDHA, dry powder, set 4, dose response (AID 624074)
# Settings: P. aeruginosa PAK ΔmexAB-oprM growth with EDDHA, OD600, 28 h; at 100 µM (top of the series)
# How it was run: (§1)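 Test system: P. aeruginosa PAK ΔmexAB-oprM bacteria | Also added: 2 µM EDDHA chelator | Schedule: Compound exposure of 28 h at 30 °C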
row,Compound,"activity change, negative = growth inhibition"
1,CCCCC(C#N)c1ccc(F)cn1 (stereo unspecified),-15.7% (inactive)
2,CCCCC(c1ccc(Cl)cc1)c1nn[nH]n1 (stereo unspecified),-10.1% (inactive)
3,COCCC(C#N)c1ccc(F)cc1 (stereo unspecified),-11.9% (inactive)
4,COCCNC(C#N)c1ccc(Cl)cc1 (stereo unspecified),-1.19% (inactive)

# System: P. aeruginosa PAK ΔmexAB-oprM growth with EDDHA, OD600, 28 h
# Experiment: as above
# Settings: not given
# How it was run: as §1
row,Compound,AC35
1,N#CC(c1ccc(F)cc1)c1cccc(C(F)(F)F)n1 (stereo unspecified),25.6 µM
2,N#CC(c1cccc(C(F)(F)F)n1)c1ccc(Cl)cc1F (stereo unspecified),37.8 µM
3,N#CC(c1ccc(Cl)cc1)c1cccc(C(F)(F)F)n1 (stereo unspecified),29 µM
4,N#CC(c1ccc(Cl)cc1)c1cccc(Cl)n1 (stereo unspecified),60.3 µM
5,N#CC(c1ccc(Cl)cc1)c1ncccc1Cl (stereo unspecified),56.2 µM
6,N#CC(c1ccc(Cl)cc1)c1ccc(Cl)cn1 (stereo unspecified),72 µM
7,N#CC(c1cccc(Cl)n1)c1ccc(Cl)cc1F (stereo unspecified),47.5 µM

# Reference: PubChem BioAssay AID624074 (Broad Institute, 2012)
